≈ marks a conversion by molar mass, not a printed value.
Columns and labels:
Staphylococcus aureus [1] = assay: Antibacterial activity against methicillin-susceptible Staphylococcus aureus; assay type: functional
[2] = test system: Staphylococcus epidermidis; assay: Antibacterial activity against methicillin-resistant Staphylococcus epidermidis; assay type: functional
Staphylococcus aureus [3] = assay: Antibacterial activity against community acquired methicillin-resistant Staphylococcus aureus; assay type: functional
[4] = test system: Staphylococcus haemolyticus; assay: Antibacterial activity against methicillin-resistant Staphylococcus haemolyticus; assay type: functional
Staphylococcus aureus [5] = assay: Antibacterial activity against methicillin-resistant Staphylococcus aureus; assay type: functional
Staphylococcus aureus [6] = assay: Antibacterial activity against methicillin-resistant Staphylococcus aureus NRS382 infected in Swiss mouse; assay type: functional
Procedure, shortened: (§1)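 Murine lethal systemic infection by intraperitoneal MRSA challenge. A single subcutaneous dose was given 5 min after infection.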

Staphylococcus aureus [7] = assay: Antibacterial activity against methicillin-resistant Staphylococcus aureus NRS385 infected in Swiss mouse; assay type: functional; procedure, shortened: as §1
Staphylococcus aureus [8] = assay: Antibacterial activity against methicillin-resistant Staphylococcus aureus NRS384 infected in Swiss mouse; assay type: functional; procedure, shortened: as §1
Moraxella catarrhalis = assay: Antibacterial activity against Moraxella catarrhalis; assay type: functional
Haemophilus influenzae = assay: Antibacterial activity against Haemophilus influenzae; assay type: functional
Neisseria meningitidis = assay: Antibacterial activity against Neisseria meningitidis; assay type: functional
Neisseria gonorrhoeae = assay: Antibacterial activity against Neisseria gonorrhoeae; assay type: functional
Escherichia coli [9] = assay: Antibacterial activity against Escherichia coli; assay type: functional
Proteus mirabilis = assay: Antibacterial activity against Proteus mirabilis; assay type: functional
Staphylococcus aureus [10] = assay: Antibacterial activity against Staphylococcus aureus CIP54.146 after 18 hrs by broth microdilution method; assay type: functional; conditions: CIP54.146, 18 h
Procedure, shortened: (§2)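 CLSI broth microdilution with serial 2-fold dilutions from 0.06 to 64 μg/mL. Cation-adjusted Mueller–Hinton broth, inoculum 5 × 10^5 CFU/mL, incubated at 35 °C for 18 h. MIC taken as the lowest concentration with no visible growth.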

[11] = Cytotoxicity against human HepG2 cells; assay type: cell-based; conditions: read-out: ED50 (the source's name)
[12] = biological target: T1, Enoyl-[acyl-carrier-protein] reductase [NADPH] FabI (Staphylococcus aureus, UniProt Q6GI75); assay: Inhibition of Staphylococcus aureus recombinant FabI using trans-2-octenoyl N-acetylcysteamine thioester as substrate preincubated for 60 mins
T1 sequence (Q6GI75 whole entry): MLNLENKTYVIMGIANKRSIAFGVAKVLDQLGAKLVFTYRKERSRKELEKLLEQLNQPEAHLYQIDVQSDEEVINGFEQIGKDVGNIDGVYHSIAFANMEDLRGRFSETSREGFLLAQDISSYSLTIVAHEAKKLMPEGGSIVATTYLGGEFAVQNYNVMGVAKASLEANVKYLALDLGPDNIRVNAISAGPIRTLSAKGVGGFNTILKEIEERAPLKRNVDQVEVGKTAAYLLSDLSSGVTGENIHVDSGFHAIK
Procedure, shortened: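 Recombinant S. aureus FabI (2 nM) in 50 mM ADA pH 6.5, 1 mM DTT, 0.006% Triton X-100, 50 mM NaCl. Preincubated 60 min at room temperature with 40 μM NADPH, 10 μM NADP+ and inhibitor in DMSO. Reaction started with 100 μM t-o-NAC. Inhibition versus untreated samples; IC50 by Langmuir fit.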

Streptococcus pneumoniae = assay: Antibacterial activity against Streptococcus pneumoniae D39 after 18 hrs by broth microdilution method; assay type: functional; conditions: D39, 18 h
Procedure, shortened: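 CLSI broth microdilution with 2-fold dilutions from 0.06 to 64 μg/mL. Cation-adjusted Mueller–Hinton broth with 2.5% lysed horse blood, inoculum 5 × 10^5 CFU/mL, grown at 35 °C for 18 h in 5% CO2. MIC is the lowest concentration showing no visible growth.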

Escherichia coli [13] = assay: Antibacterial activity against Escherichia coli C7 after 18 hrs by broth microdilution method; assay type: functional; conditions: C7, 18 h
Enterococcus faecalis = assay: Antibacterial activity against Enterococcus faecalis ATCC 29212 after 18 hrs by broth microdilution method; assay type: functional; conditions: ATCC 29212, 18 h; procedure, shortened: as §2

## CC(=O)NC[C@H]1CN(c2ccc(N3CCOCC3)c(F)c2)C(=O)O1 [LINEZOLID]
Staphylococcus aureus [1]
  MIC90: 2 µg/mL (≈ 5.93 µM)
[2]
  MIC90: 1 µg/mL (≈ 2.96 µM)
Staphylococcus aureus [3]
  MIC90: 2 µg/mL (≈ 5.93 µM)
[4]
  MIC90: 1 µg/mL (≈ 2.96 µM)
Staphylococcus aureus [5]
  MIC90: ≥ 16 µg/mL

## CN[C@H](CC(C)C)C(=O)N[C@H]1C(=O)N[C@@H](CC(N)=O)C(=O)N[C@H]2C(=O)N[C@H]3C(=O)N[C@H](C(=O)N[C@H](C(=O)O)c4cc(O)cc(O)c4-c4cc3ccc4O)[C@H](O)c3ccc(c(Cl)c3)Oc3cc2cc(c3O[C@@H]2O[C@H](CO)[C@@H](O)[C@H](O)[C@H]2O[C@H]2C[C@](C)(N)[C@H](O)[C@H](C)O2)Oc2ccc(cc2Cl)[C@H]1O [VANCOMYCIN]
Staphylococcus aureus [6]
  ED50: 6 mg/kg
Staphylococcus aureus [7]
  ED50: 5 mg/kg
Staphylococcus aureus [8]
  ED50: 9.4 mg/kg

## C[C@H]1COc2c(N3CCN(C)CC3)c(F)cc3c(=O)c(C(=O)O)cn1c23.C[C@H]1COc2c(N3CCN(C)CC3)c(F)cc3c(=O)c(C(=O)O)cn1c23.O [LEVOFLOXACIN]
Moraxella catarrhalis
  MIC90: 0.03 µg/mL
Haemophilus influenzae
  MIC90: 0.03 µg/mL
Neisseria meningitidis
  MIC90: ≤ 0.008 µg/mL
Neisseria gonorrhoeae
  MIC90: 0.5 µg/mL
Escherichia coli [9]
  MIC90: ≥ 16 µg/mL
Proteus mirabilis
  MIC90: 0.06 µg/mL

## CCc1ccc(Oc2ccc(C(=O)N3CCNC(=O)C3)cc2F)c(O)c1
Staphylococcus aureus [10]
  MIC: 1 µg/mL (≈ 2.79 µM)
[11]
  CC50: > 32 µg/mL
[12]
  IC50: 28 nM
Streptococcus pneumoniae
  MIC: > 32 µg/mL
Escherichia coli [13]
  MIC: 8 µg/mL (≈ 22.3 µM)
Enterococcus faecalis
  MIC: > 32 µg/mL

From ChEMBL document CHEMBL2176870 (J Med Chem, 2012)
